# Test system: HOP-62
# Assay: Growth inhibition of human HOP-62 cells incubated for 48 hrs by sulforhodamine B assay
# Format: functional
# Settings: not given
# How it was run: (§1)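 NCI60 panel at the NCI Developmental Therapeutics Program. Only compounds active in the 10 µM screen went to dose-response testing. GI50, the concentration giving 50% of maximal inhibition of proliferation, and TGI, the concentration giving total growth inhibition, were derived from the dose-response curves.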
Structure (SMILES),GI50 [µM],LC50 [µM],TGI [µM]
COc1cccc(NC(=O)c2sc3nc4c(cc3c2N)CN(Cc2ccccc2)CC4)c1,1.83,41.1,6.47

# Test system: NCI-H322M
# Assay: Growth inhibition of human NCI-H322M cells incubated for 48 hrs by sulforhodamine B assay
# Format: functional
# Settings: not given
# How it was run: as §1
Structure (SMILES),GI50 [µM],TGI [µM]
COc1cccc(NC(=O)c2sc3nc4c(cc3c2N)CN(Cc2ccccc2)CC4)c1,25.2,> 100

# Same assay, conditions: read-out: LC50 (the source's name)
row,Structure (SMILES),CC50 [µM]
1,COc1cccc(NC(=O)c2sc3nc4c(cc3c2N)CN(Cc2ccccc2)CC4)c1,> 100

# Test system: KM12
# Assay: Growth inhibition of human KM12 cells incubated for 48 hrs by sulforhodamine B assay
# Format: functional
# Settings: not given
# How it was run: as §1
Structure (SMILES),GI50 [µM],LC50 [µM],TGI [µM]
COc1cccc(NC(=O)c2sc3nc4c(cc3c2N)CN(Cc2ccccc2)CC4)c1,11.8,> 100,40.3

# Test system: SF-295
# Assay: Growth inhibition of human SF-295 cells incubated for 48 hrs by sulforhodamine B assay
# Format: functional
# Settings: not given
# How it was run: (§2)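 NCI DTP 60-line human tumour panel. Dose-response curves were run only for ligands active in the initial 10 µM screen. GI50 (concentration giving 50% of maximal inhibition of proliferation) and TGI (concentration giving total growth inhibition) were derived from these curves.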
Structure (SMILES),GI50 [µM],LC50 (concentration killing 50% of cells) [µM],TGI [µM]
COc1cccc(NC(=O)c2sc3nc4c(cc3c2N)CN(Cc2ccccc2)CC4)c1,3.05,94.3,19.4

# Test system: LOX IMVI
# Assay: Growth inhibition of human LOX IMVI cells incubated for 48 hrs by sulforhodamine B assay
# Format: functional
# Settings: not given
# How it was run: as §1
Structure (SMILES),GI50 [µM],LC50 [µM],TGI [µM]
COc1cccc(NC(=O)c2sc3nc4c(cc3c2N)CN(Cc2ccccc2)CC4)c1,4.09,> 100,43.5

# Test system: UACC-257
# Assay: Growth inhibition of human UACC-257 cells incubated for 48 hrs by sulforhodamine B assay
# Format: functional
# Settings: not given
# How it was run: as §2
Structure (SMILES),GI50 [µM],LC50 (concentration killing 50% of cells) [µM],TGI [µM]
COc1cccc(NC(=O)c2sc3nc4c(cc3c2N)CN(Cc2ccccc2)CC4)c1,6.52,> 100,> 100

# Test system: SN12C
# Assay: Growth inhibition of human SN12C cells incubated for 48 hrs by sulforhodamine B assay
# Format: functional
# Settings: not given
# How it was run: as §2
Structure (SMILES),GI50 [µM],TGI [µM]
COc1cccc(NC(=O)c2sc3nc4c(cc3c2N)CN(Cc2ccccc2)CC4)c1,11.2,> 100

# Same assay, conditions: read-out: LC50 (the source's name)
row,Structure (SMILES),CC50 [µM]
1,COc1cccc(NC(=O)c2sc3nc4c(cc3c2N)CN(Cc2ccccc2)CC4)c1,> 100

# Test system: MDA-MB-231
# Assay: Growth inhibition of human MDA-MB-231 cells incubated for 48 hrs by sulforhodamine B assay
# Format: functional
# Settings: not given
# How it was run: as §1
Structure (SMILES),GI50 [µM],TGI [µM]
COc1cccc(NC(=O)c2sc3nc4c(cc3c2N)CN(Cc2ccccc2)CC4)c1,11.4,75.3

# Same assay, conditions: read-out: LC50 (the source's name)
row,Structure (SMILES),CC50 [µM]
1,COc1cccc(NC(=O)c2sc3nc4c(cc3c2N)CN(Cc2ccccc2)CC4)c1,> 100

# Test system: Hs-578T
# Assay: Growth inhibition of human Hs-578T cells incubated for 48 hrs by sulforhodamine B assay
# Format: functional
# Settings: not given
# How it was run: as §1
Structure (SMILES),GI50 [µM],TGI [µM]
COc1cccc(NC(=O)c2sc3nc4c(cc3c2N)CN(Cc2ccccc2)CC4)c1,2.14,23

# Same assay, conditions: read-out: LC50 (the source's name)
row,Structure (SMILES),CC50 [µM]
1,COc1cccc(NC(=O)c2sc3nc4c(cc3c2N)CN(Cc2ccccc2)CC4)c1,> 100
